Published values collected from several papers.
Protocols differ between the studies behind these lines.
Sample: plasma

SMILES	host	route	dose	setting	quantity	result
COc1cc2c(NC3CCN(CCCC(=O)NCCCCCCCCCCCC(=O)N[C@H](C(=O)N4C[C@H](O)C[C@H]4C(=O)NCc4ccc(-c5scnc5C)cc4)C(C)(C)C)CC3)nc(N3CCC(F)(F)CC3)nc2cc1OCCCN1CCCC1	male C57BL/6 mouse	intraperitoneal	50 mg/kg	single dose	AUC(0-t)	61 µM·h
CCOc1ccc(N(C)S(=O)(=O)c2cc(Cl)sc2C(=O)Nc2cc(Cl)cc(C(=O)O)c2)cc1OC	male C57BL/6 mouse	intraperitoneal	10 mg/kg	–	AUC(0-t)	5810 ng·h/mL
CCN1CCN(Cc2ccc(NC(=O)c3ccc(C)c(NC(=O)c4cncc(-c5cccs5)c4)c3)cc2C(F)(F)F)CC1	mouse	intraperitoneal	20 mg/kg	single dose	AUC(0-t)	1990 ng·h/mL
Nc1ncn([C@H]2C[C@H](O)[C@@H](CO)O2)c(=O)n1	female C57BL/6 mouse	oral	0.4 mg/kg	–	AUC(0-inf)	71 ng·h/mL
CCOC(=O)CN(C(=O)c1ccn2ncc(-c3ccc(C(=O)NC)cc3)c2c1)c1ccc(Cl)cc1	female C57BL/6 mouse	oral	10 mg/kg	–	AUC	1.18 µM·h
C=CS(=O)(=O)c1ccc(Nc2nc(OCC3CCCCC3)c3nc[nH]c3n2)cc1	male BALB/c mouse	intravenous	20 mg/kg	single dose	AUC(0-t)	124 ng·h/mL
Cc1cc2sc(N)nc2c2cccnc12	female BALB/c mouse	intraperitoneal	30 mg/kg	single dose	AUC(0-inf)	45600 ng·h/mL
CN1CCN(C(=O)[C@H](CCCN[C@@H]2C[C@H]2c2ccc(F)cc2)NC(=O)c2ccc(-n3ccnn3)cc2)CC1	CD-1 mouse	intravenous	3 mg/kg	–	AUC(0-t)	2.52 µM·h
CC(=O)O[C@@]12CO[C@@H]1C[C@H](O)[C@@]1(C)C(=O)[C@H](O)C3=C(C)[C@@H](OC(=O)[C@H](O)[C@@H](NC(=O)OC(C)(C)C)c4ccccc4)C[C@@](O)([C@@H](OC(=O)c4ccccc4)[C@H]21)C3(C)C	male Kunming mouse	oral	20 mg/kg	–	AUC(0-t)	14.7 ng·h/mL
Cc1c(C(=O)O)ccc2c3n(nc12)[C@@H]1[C@H](C3)N(CC2CC2)[C@@]2(C(=O)Nc3cc(Cl)ccc32)[C@H]1c1cccc(Cl)c1F	female mouse	oral	5 mg/kg	–	AUC(0-inf)	125 µM·h
CN(C(=O)c1ccn2ncc(-c3ccc(C(N)=O)cc3)c2c1)c1ccc(C#N)cn1	female C57BL/6 mouse	intravenous	1 mg/kg	–	AUC	2.68 µM·h
